In ChEMBL document CHEMBL1799916, “Novel 3,5-bis(bromohydroxybenzylidene)piperidin-4-ones as coactivator-associated arginine methyltransferase 1 inhibitors: enzyme selectivity and cellular activity” (J Med Chem, 2011):
The source made the active and inactive calls. The calls are words filed in the database; no cut-off is given here.

What was measured:
[1] = target: Protein arginine N-methyltransferase 5 (Homo sapiens) (UniProt O14744); assay: Inhibition of PRMT5-mediated methylation of histone H4 at 100 uM after 90 mins by scintillation counting in presence of S-adenosyl-l-[methyl-3H]methionine
Chain of Protein arginine N-methyltransferase 5 (Homo sapiens) (O14744 whole entry): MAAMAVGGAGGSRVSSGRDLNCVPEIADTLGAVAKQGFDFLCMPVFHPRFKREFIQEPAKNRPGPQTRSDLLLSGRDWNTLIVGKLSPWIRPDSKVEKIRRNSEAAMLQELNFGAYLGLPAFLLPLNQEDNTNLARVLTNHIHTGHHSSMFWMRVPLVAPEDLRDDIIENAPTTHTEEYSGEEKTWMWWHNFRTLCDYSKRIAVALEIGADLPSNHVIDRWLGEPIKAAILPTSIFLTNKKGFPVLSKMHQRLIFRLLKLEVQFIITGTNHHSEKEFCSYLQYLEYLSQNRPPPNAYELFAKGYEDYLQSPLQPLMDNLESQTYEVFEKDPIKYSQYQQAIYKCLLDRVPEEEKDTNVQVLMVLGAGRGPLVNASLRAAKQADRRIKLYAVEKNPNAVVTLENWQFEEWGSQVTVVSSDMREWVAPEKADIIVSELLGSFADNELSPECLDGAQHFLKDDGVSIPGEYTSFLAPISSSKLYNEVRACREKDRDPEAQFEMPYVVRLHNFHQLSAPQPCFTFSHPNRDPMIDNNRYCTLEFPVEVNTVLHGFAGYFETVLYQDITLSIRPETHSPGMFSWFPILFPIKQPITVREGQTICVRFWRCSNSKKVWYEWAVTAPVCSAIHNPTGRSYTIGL
Outline: (§1)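 Compound at 100 μM with 0.1–0.2 μM recombinant enzyme and 0.5–1.5 μM substrate in PBS pH 7.4 containing [³H]AdoMet. Incubated 30 °C for 90 min, then SDS-PAGE, PVDF transfer and overnight film fluorography. Ponceau-stained substrate bands cut out and dpm counted by liquid scintillation.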

[2] = target: T1, Histone-arginine methyltransferase CARM1 (Homo sapiens) (UniProt Q86X55); assay: Inhibition of CARM1-mediated prostate specific antigen promoter activity in human LNCAP cells at 30 uM after 48 hrs by luciferase reporter gene assay; format: cell-based
T1 sequence (whole entry): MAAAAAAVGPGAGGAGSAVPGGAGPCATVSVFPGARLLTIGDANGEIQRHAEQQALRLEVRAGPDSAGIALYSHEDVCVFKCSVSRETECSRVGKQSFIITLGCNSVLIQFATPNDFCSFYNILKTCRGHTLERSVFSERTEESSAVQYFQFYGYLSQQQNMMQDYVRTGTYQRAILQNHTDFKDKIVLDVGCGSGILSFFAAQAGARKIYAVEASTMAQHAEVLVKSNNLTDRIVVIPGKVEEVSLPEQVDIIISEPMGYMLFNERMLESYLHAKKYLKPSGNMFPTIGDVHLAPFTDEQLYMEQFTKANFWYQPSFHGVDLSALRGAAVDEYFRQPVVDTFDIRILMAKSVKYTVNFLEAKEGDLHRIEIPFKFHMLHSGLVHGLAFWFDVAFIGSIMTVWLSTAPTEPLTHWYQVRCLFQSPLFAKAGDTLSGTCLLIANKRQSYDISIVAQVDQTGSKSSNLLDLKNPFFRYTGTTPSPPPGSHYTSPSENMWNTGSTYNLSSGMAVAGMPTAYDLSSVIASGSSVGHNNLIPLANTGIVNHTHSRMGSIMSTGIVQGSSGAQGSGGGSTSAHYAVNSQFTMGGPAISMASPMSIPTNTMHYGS
Outline: (§2)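 LNCaP grown in phenol-red-free RPMI1640 with 10% charcoal-stripped FCS, lipofected with 300 ng PSA(ARE)-LUC and 2 ng CMV-Renilla internal control. After 12 h, 20 nM DHT added to induce PSA-firefly, together with increasing compound concentrations. Cells harvested 42–44 h later; 5/6 used for dual luciferase read-out (firefly relative to Renilla). Mean ± SD from triplicate assays.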

[3] = target: T2, Histone-arginine methyltransferase CARM1 (Homo sapiens, UniProt Q86X55); assay: Inhibition of CARM1-mediated methylation of PABP1 after 90 mins by scintillation counting in presence of S-adenosyl-l-[methyl-3H]methionine
T2 sequence (Q86X55 whole entry): T1 sequence (whole entry)

LNCaP [4] = assay: Cytotoxicity against human LNCAP cells assessed as ATP level at 30 uM after 44 hrs by CellTiter-Glo luminescent assay; format: cell-based
Outline: (§3)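 LNCaP in phenol-red-free RPMI1640 with 10% charcoal-stripped FCS, seeded ~20 h before transfection with PSA(ARE)-LUC plus CMV-Renilla. 12 h after transfection, treated with 20 nM DHT and compound. Harvested after 42–44 h; 1/6 of the cells assayed for ATP by CellTiter-Glo luminescence.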

[5] = target: T3, Histone-lysine N-methyltransferase SUV39H1 (Homo sapiens) (UniProt O43463); assay: Inhibition of Suv39H1-mediated methylation of histone H3 at 100 uM after 90 mins by scintillation counting in presence of S-adenosyl-l-[methyl-3H]methionine
T3 sequence (whole entry): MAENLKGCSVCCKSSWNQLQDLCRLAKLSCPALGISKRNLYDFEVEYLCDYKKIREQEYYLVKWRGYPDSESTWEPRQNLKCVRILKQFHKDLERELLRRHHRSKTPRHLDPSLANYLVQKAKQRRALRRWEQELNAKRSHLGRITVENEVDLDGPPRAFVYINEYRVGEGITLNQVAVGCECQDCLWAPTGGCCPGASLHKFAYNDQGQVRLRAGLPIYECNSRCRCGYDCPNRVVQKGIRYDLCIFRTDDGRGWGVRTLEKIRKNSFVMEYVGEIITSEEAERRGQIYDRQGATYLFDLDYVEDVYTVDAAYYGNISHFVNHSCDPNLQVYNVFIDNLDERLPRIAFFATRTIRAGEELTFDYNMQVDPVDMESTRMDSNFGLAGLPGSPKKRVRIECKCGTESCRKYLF

LNCaP [6] = assay: Cytotoxicity against human LNCAP cells assessed as ATP level at 8 to 10 uM after 44 hrs by CellTiter-Glo luminescent assay; format: cell-based; outline: as §3
[7] = target: Protein arginine N-methyltransferase 3 (Homo sapiens) (UniProt O60678); assay: Inhibition of PRMT3-mediated methylation of NPL3 at 100 uM after 90 mins by scintillation counting in presence of S-adenosyl-l-[methyl-3H]methionine; outline: as §1
Chain of Protein arginine N-methyltransferase 3 (Homo sapiens) (O60678 2-531 limits assumed): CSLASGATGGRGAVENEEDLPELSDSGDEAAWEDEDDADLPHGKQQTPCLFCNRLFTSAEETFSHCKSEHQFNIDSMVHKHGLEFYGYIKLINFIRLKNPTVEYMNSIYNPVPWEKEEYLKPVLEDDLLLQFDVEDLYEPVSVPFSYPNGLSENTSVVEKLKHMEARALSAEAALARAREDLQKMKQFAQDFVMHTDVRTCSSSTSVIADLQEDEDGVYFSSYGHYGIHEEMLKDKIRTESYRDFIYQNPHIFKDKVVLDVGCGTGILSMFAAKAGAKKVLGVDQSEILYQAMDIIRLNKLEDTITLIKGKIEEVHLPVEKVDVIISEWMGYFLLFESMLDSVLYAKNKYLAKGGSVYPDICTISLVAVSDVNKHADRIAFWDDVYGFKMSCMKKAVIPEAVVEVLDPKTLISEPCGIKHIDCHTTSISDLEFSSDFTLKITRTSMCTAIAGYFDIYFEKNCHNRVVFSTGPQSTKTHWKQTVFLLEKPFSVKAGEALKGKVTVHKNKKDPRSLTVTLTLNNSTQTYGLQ

[8] = target: T1, Histone-arginine methyltransferase CARM1 (Homo sapiens); assay: Inhibition of CARM1 expressed in tetracycline-induced human HEK293 cells coexpressing flag-tagged PABP1 assessed as inhibition of PABP1 methylation at 1 to 5 uM by SDS-PAGE analysis; format: cell-based
Outline: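 HEK293 line carrying tetracycline-controlled TetR with inducible Flag-tagged PABP1. Tetracycline added in the presence of compound to induce Flag-PABP1, which is resolved from endogenous PABP1 by its slower SDS-PAGE migration. Methylation detected with a methyl-specific PABP1 antibody.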

[9] = target: Protein arginine N-methyltransferase 3 (Homo sapiens) (UniProt O60678); assay: Inhibition of PRMT3-mediated methylation of ribosome protein rpS223 at 100 uM after 90 mins by scintillation counting in presence of S-adenosyl-l-[methyl-3H]methionine; outline: as §1
[10] = target: T1, Histone-arginine methyltransferase CARM1 (Homo sapiens); assay: Inhibition of CARM1-mediated prostate specific antigen promoter activity in human LNCAP cells after 48 hrs by luciferase reporter gene assay; format: cell-based; outline: as §2

| inhibition [1] | inhibition [2] | IC50 [3] | inhibition [5] | inhibition [7] | inhibition [8] | inhibition [9] | inhibition [10] | SMILES | Activity (LNCaP [4]) | Activity (LNCaP [6]) |
| --- | --- | --- | --- | --- | --- | --- | --- | --- | --- | --- |
| Active | Active | 14.4 µM | inactive |  |  |  |  | O=C1/C(=C/c2ccc(O)c(Br)c2)CN(CC(=O)c2ccccc2)C/C1=C\c1ccc(O)c(Br)c1 | Non-toxic |  |
|  |  | 8.6 µM | inactive | Active | Active | Active | Dose-dependent effect | O=C1/C(=C/c2ccc(O)c(Br)c2)CN(Cc2ccccc2)C/C1=C\c1ccc(O)c(Br)c1 |  | Non-toxic |
| Active |  | 8.1 µM | inactive | Active |  | Active | Dose-dependent effect | O=C1/C(=C/c2ccc(O)c(Br)c2)CN(Cc2cccc(Cl)c2)C/C1=C\c1ccc(O)c(Br)c1 |  |  |
